Tn7 DDE FP = inhibitors of Tn7 peptide binding to human fibrin DD(E) | P02675 | FP displacement of FITC-Tn7 peptide from fibrin DD(E); 0% = median of compound wells per plate | inhibition, % at 8.3 µM | 370,000 compounds, 0.13% hits | AID 720508;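 active means inhibition above the mean of compounds falling within the control limits plus 3 SD of them, cut at about 14% in these data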;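 further: 0% = plate median of compound wells and 100% = 10 µM Aha-Tn7 peptide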
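Assay system: Human fibrin DD(E) protein | Medium: Tris buffer with calcium and detergent, pH 7.8 | Reagent: 0.1 µM fluorescent Tn7 | Compound dosing: Single point at 8.3 µM | Times: 10 min preincubation, 3 h with tracer, room temperature | Detection: Fluorescence polarization of the labelled Tn7 tracer | Controls: Aha-Tn7 high control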
DDE Tn6 FP inh = inhibitors of Tn6 peptide binding to human fibrin DD(E). P02675. Fibrin DD(E) TRITC-Tn6 fluorescence polarization displacement. inhibition, % at 8.3 µM. 370,000 compounds, 0.21% hits. AID 720509;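 active means inhibition above a per-campaign cutoff: mean of compounds within control limits plus 3 SD, cut at about 15% in these data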;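 further: 0% = median of all compound wells on the plate and 100% = blocking peptide control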
ADAM17 inh = inhibits human ADAM17; recombinant ADAM17, EDANS/DABCYL FRET peptide cleavage; 370,000 compounds, 0.83% hits; inhibition, % at 6.95 µM;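 active means inhibition above the mean of compounds lying between control limits plus 3 SD, set per campaign, cut at about 8.5% in these data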;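 further: 0% = DMSO-only wells as the low control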
ADAM10 inh = ADAM10 inhibition, QFRET primary screen; O14672; recombinant ADAM10, EDANS/DABCYL FRET peptide cleavage, 3 h; inhibition, % at 7 µM; 370,000 compounds, 0.62% hits; AID 720582;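 active means inhibition above a per-campaign cutoff equal to the mean of compounds falling between control-based bounds plus 3 SD, cut at about 20% in these data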;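 further: 0% = DMSO wells while the 100% control is not disclosed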
Target sequence (O14672 214-748 limits assumed): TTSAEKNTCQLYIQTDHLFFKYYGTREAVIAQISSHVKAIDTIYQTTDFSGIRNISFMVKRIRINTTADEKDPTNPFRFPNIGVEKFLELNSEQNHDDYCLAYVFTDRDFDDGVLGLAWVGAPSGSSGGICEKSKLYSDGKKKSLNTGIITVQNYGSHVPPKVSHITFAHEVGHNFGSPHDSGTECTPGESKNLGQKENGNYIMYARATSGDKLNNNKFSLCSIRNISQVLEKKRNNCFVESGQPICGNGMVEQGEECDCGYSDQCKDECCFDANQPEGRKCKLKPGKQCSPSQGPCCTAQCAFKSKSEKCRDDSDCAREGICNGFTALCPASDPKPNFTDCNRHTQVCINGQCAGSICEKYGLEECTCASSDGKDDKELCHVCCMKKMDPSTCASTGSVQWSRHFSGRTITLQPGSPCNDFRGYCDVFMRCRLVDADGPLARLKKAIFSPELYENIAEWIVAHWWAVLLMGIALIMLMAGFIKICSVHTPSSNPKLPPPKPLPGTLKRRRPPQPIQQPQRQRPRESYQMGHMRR
MT1-MMP act inh = inhibitors of human MT1-MMP activation; 360,000 compounds, 0.061% hits; P50281; HT1080 RFP-PRO-GFP cells, GFP/RFP ratio fluorescence, overnight; percent of plate control window, DMSO zero; GFP/RFP ratio change, % at 20 µM;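 active means GFP/RFP ratio change of at least 30% with cell ATP level not reduced by more than half and red fluorescence within 50% of control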
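Assay system: HT1080 RFP-PRO-GFP cells. Benchmarks: DMSO vehicle wells and RFP-L50D-GFP reporter cell wells. Times: overnight cell settling, then overnight compound exposure, 37 °C, 5% CO2. Compound: 20 µM single dose, 1% DMSO. Read-out basis: GFP/RFP fluorescence ratio.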
Active calls of the source: *; i = inactive; · = no result shown. Shown are actives, neighbours in structure and some others; about 1.6% of the full set was active somewhere.

SMILES | Tn7 DDE FP | DDE Tn6 FP inh | ADAM17 inh | ADAM10 inh | MT1-MMP act inh
COC(=O)C1CN(C2CCCC2)CCS(=O)(=O)N1Cc1ccc(C)cc1 (configuration not stated) | 3 | -1 | -3 | -2 | ·
O=C(CCc1c[nH]c2ccccc12)Nc1ccc(Nc2cccnc2)cc1 | 3 | -6 | 0 | -3 | ·
CCOC(=O)CC[C@@H]1CC[C@]2(CCCN(Cc3ccc(OC)cc3)C2)O1 | -4 | 3 | 2 | 6 | ·
CC(C)C[C@H](NC1(C(=O)NC2CCCCC2)CCOCC1)C(=O)NCC(c1ccccc1)c1ccccc1 | -3 | 3 | -3 | -10 | ·
Cc1ccccc1NCC(=O)N/N=C/c1ccc[nH]1 | 0 | 0 | -5 | -4 | ·
C[C@H]1[C@@H](N(C)C)CC[C@@]23CCCN2C(=O)CCC[C@@H]13 | -1 | -3 | -2 | -3 | ·
COc1ccc(NS(=O)(=O)c2ccc3nc(COc4cccc5ccccc45)[nH]c3c2)cc1 | 5 | 6 | 4 | 17 | 2
O=C(Oc1cccc2ccccc12)c1ccccc1 | -1 | 5 | -4 | -15 | 8
COc1ccc(C(O)c2nc(-c3ccccc3)cs2)cc1 (configuration not stated) | 3 | -10 | 2 | 0 | 4
Cc1cccc(C2C3=C(Nc4[nH]n(-c5ccccc5)c(=O)c42)c2ccccc2C3=O)c1 (configuration not stated) | 10 | 1 | 9.8* | 16 | 14
Cc1ccccc1-c1ccc2c(c1)[C@@H]1C[C@H]3[C@@H](CN1CC2)[C@H](C)ON3C | 7 | 0 | -6 | -20 | ·
Cc1cccc(-n2nc3c(c2NC(=O)c2ccco2)CSC3)c1C | 3 | -11 | 9.1* | 16 | -16
CCN(CC)c1cccc(OC2=NS(=O)(=O)c3ccccc32)c1 | 4 | 111* | -1 | 4 | 72
COc1ccc(S(=O)(=O)NC(C)C(=O)Nc2ccccc2F)cc1 (configuration not stated) | 10 | 0 | 0 | -2 | -4
CCOc1ccc(NC(=O)CN2C(=O)c3cccc4cccc2c34)cc1 | 0 | -4 | -4 | -11 | ·
CC(C)(C)OC(=O)NCc1ccccc1/C=C/S(=O)(=O)NCc1ccccc1 | 1 | 7 | 1 | 5 | ·
COc1cc(O)ccc1/C=N/NC(=O)c1ccc([N+](=O)[O-])cc1 | -8 | -5 | 2 | -1 | 3
Cc1ccc(CNC(=O)O[C@H]2CC[C@@]34CCCN3C(=O)CCC[C@H]4C2)cc1 | -5 | 1 | -2 | 6 | ·
Cn1c(=O)c(NCCO)c2c3c(cccc31)C(=O)c1ccccc1-2 | -8 | 37* | -7 | -1 | -186
COc1ccc(CN(C(=O)CSc2nnc(-c3c[nH]c4ccccc34)o2)c2ccc(F)cc2)cc1OC | 4 | -6 | 8 | 22* | -29
Cc1ccc(/C=c2\s/c(=C(/C#N)C(=O)N3CCCC3)n(Cc3ccco3)c2=O)s1 | -6 | -2 | 2 | 20* | -3
CC(C)(C)OC(=O)NCc1ccc(CNC(=O)c2nc[nH]c2C(=O)NCc2ccc(CNC(=O)OC(C)(C)C)cc2)cc1 | -1 | -1 | 12* | 11 | 13
CC1CCN(S(=O)(=O)c2ccc(NC(=O)Cn3nnc(-c4ccccc4)n3)cc2)CC1 | -4 | 19* | 10* | 19 | 8
CN(CCC#N)c1ccc(/C=C(\C#N)c2ccccn2)cc1 | 4 | 31* | -61 | -211 | -3
CCn1c(SCC(=O)Nc2nc(-c3ccc(C)cc3)cs2)nnc1-c1ccccc1O | -4 | -3 | 15* | 4 | -1
SMILES | Tn7 DDE FP | DDE Tn6 FP inh | ADAM17 inh | ADAM10 inh | MT1-MMP act inh
Cc1nn2c(-c3ccc(S(=O)(=O)N4CCN(CCO)CC4)o3)nnc2c2ccccc12 | 5 | 5 | -33 | -120 | -4
CCN(CC)c1ccc(N=Cc2ccccc2[N+](=O)[O-])cc1 | 0 | 7 | 1 | 0 | 52*
O=C(COC(=O)Cc1cccs1)Nc1ccc(OC(F)(F)F)cc1 | 6 | 88* | -2 | 2 | 6
CC(=O)CC[C@H]1CC[C@]2(CCCN(S(C)(=O)=O)C2)O1 | 5 | -9 | -5 | -21 | ·
O=S(=O)(Nc1ccc(N=Nc2ccc(O)c3ccccc23)cc1)c1ccccc1 | 2 | -11 | 14* | 16 | -42
C#CCCCN([C@@H](CC(C)C)C(=O)OC)S(=O)(=O)c1ccccc1Br | 5 | 8 | 8.6* | 14 | ·
COC(=O)C1=C(C)N(Cc2ccccc2)C(=S)NC1c1ccc(Cl)cc1 (configuration not stated) | 10 | 8 | 7 | 17 | ·
O=C(c1ccc(Cl)c(Cl)c1)N1CCC(=O)N(C(COCc2cccc(Cl)c2)Cc2ccccc2)CC1 (configuration not stated) | 3 | -6 | 13* | 29* | -7
O=C(O)CCNc1ccc(NCCC(=O)O)c2c1C(=O)c1ccccc1C2=O | 7 | 12 | -5 | 5 | ·
Clc1ccc(C2=NNC(=NCc3ccc4c(c3)OCO4)SC2)cc1 | -7 | -1 | 12* | 11 | -7
C[C@@H]1CN([C@H](C)CO)C(=O)CCCn2cc(nn2)CO[C@H]1CN(C)S(=O)(=O)c1ccc(Cl)cc1 | 3 | -2 | -4 | -14 | ·
C[C@H](CO)N1C[C@H](C)[C@@H](CN(C)Cc2ccc(Oc3ccccc3)cc2)Oc2c(NC(=O)C3CC3)cccc2C1=O | 1 | -11 | 8 | 22* | 8
O=C(CC1CCCC1)N1CC[C@H]2[C@H](CCCN2Cc2cc(F)cc(F)c2)C1 | 3 | -1 | 0 | 7 | ·
CC(C)C(Cl)=NOC(=O)Nc1ccc(F)cc1 | -4 | 20* | -2 | 0 | 9
CCOc1cccc(CNc2ccc(O)cc2)c1OCc1ccc(Cl)cc1 | -7 | 15* | 0 | 6 | 10
Nc1ccn([C@@H]2O[C@H](CO)[C@@H](O)[C@@H]2O)c(=O)n1 | 15* | 16* | -2 | 10 | -8
O=C1NC(=O)C2(N1)C(=O)c1cccc3cccc2c13 (configuration not stated) | 4 | 39* | -27 | -91 | -83
[O-][n+]1ccccc1C(O)CSc1ccccc1 (configuration not stated) | 1 | -7 | -2 | 4 | ·
O=C(N1CCOCC1)N1CC[C@H]2[C@H](CCCN2Cc2cc(F)cc(F)c2)C1 | -4 | 6 | 0 | 3 | ·
CCN(CC)c1ccc2cc(NC(=O)CCC(=O)O)c(=O)oc2c1 | 10 | 44* | i | i | -24
C(=Nc1ccc(Nc2ccccc2)cc1)c1ccc2ccccc2c1 | · | · | · | · | 44*

Screening results (PubChem BioAssay)
